Measured values published in ChEMBL document CHEMBL1141864, “Structure-activity relationships in 1,4-benzodioxan-related compounds. 8.(1) {2-[2-(4-chlorobenzyloxy)phenoxy]ethyl}-[2-(2,6-dimethoxyphenoxy)ethyl]amine (clopenphendioxan) as a tool to highlight the involvement of alpha1D- and alpha1B-adrenoreceptor subtypes in the regulation of human PC-3 …” (J Med Chem, 2005).

Experiments:
[1] = target: T1, Alpha-1D adrenergic receptor (Homo sapiens, UniProt P25100); assay: Displacement of [3H]prazosin from cloned human ADRA1D expressed in CHO cells; type: cell-based
T1 sequence (P25100 whole entry): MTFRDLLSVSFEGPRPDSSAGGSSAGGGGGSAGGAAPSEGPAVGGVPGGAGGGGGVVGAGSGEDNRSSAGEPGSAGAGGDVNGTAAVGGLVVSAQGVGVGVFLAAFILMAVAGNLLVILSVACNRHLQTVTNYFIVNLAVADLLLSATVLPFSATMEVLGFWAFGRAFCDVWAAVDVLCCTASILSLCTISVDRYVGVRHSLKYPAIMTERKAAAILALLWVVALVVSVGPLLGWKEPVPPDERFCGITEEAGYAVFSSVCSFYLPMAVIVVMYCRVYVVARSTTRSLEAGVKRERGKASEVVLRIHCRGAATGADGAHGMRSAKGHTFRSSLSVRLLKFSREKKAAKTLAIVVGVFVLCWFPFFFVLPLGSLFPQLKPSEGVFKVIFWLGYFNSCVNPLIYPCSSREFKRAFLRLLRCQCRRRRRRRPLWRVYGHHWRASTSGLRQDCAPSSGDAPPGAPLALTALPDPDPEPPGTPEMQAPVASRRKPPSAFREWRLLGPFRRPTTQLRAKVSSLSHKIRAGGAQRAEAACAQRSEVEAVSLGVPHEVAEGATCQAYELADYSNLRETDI

[2] = target: T2, Alpha-1B adrenergic receptor (Rattus norvegicus) (UniProt P15823); assay: ADRA1B blocking activity assessed by antagonism of (-)-phenylephrine induced contractions on isolated rat spleen; type: functional, tissue-based
T2 sequence (whole entry): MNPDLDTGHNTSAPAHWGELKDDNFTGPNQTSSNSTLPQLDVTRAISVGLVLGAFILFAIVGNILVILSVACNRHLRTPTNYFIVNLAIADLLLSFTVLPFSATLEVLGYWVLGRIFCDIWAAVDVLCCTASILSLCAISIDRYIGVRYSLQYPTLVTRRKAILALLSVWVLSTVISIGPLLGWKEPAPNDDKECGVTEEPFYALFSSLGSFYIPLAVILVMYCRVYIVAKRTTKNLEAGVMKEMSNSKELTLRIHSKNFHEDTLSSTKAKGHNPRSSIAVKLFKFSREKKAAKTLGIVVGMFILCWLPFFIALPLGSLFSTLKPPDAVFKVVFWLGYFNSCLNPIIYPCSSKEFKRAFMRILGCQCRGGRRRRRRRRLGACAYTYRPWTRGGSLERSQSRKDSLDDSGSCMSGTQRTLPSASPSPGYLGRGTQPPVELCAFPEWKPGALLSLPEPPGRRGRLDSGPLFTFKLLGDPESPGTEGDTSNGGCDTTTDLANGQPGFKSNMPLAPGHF
Summary of the method: (§1)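 Isolated rat tissue: each antagonist concentration tested four times over 0.01–1 μM; pK_B calculated by van Rossum method from shifts of (-)-noradrenaline contraction curves (vas deferens, α1A; thoracic aorta, α1D) or (-)-phenylephrine contraction curves (spleen, α1B).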

PC-3 = assay: Cytotoxic activity on human PC3 prostate cancer cells by SRB assay; type: functional; settings: for GI50 / LC50 (50% lethal concentration) / TGI: Homo sapiens, PC-3
Summary of the method: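 NCI-protocol SRB assay on PC-3 cells grown in DMEM/10% FBS/2 mM glutamine. Seeded 24 h, then compounds in medium for 48 h at 37 °C, 5% CO2, in quadruplicate. A time-zero plate was read. Cells TCA-fixed, stained with 0.4% SRB, absorbance at 520 nm. GI50, TGI and LC50 interpolated from % growth versus log concentration.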

[3] = target: T3, Alpha-1A adrenergic receptor (Rattus norvegicus) (UniProt P43140); assay: ADRA1A blocking activity assessed by antagonism of (-)-NE induced contractions on isolated rat prostatic vas deferens; type: functional, tissue-based; summary of the method: as §1
T3 sequence (whole entry): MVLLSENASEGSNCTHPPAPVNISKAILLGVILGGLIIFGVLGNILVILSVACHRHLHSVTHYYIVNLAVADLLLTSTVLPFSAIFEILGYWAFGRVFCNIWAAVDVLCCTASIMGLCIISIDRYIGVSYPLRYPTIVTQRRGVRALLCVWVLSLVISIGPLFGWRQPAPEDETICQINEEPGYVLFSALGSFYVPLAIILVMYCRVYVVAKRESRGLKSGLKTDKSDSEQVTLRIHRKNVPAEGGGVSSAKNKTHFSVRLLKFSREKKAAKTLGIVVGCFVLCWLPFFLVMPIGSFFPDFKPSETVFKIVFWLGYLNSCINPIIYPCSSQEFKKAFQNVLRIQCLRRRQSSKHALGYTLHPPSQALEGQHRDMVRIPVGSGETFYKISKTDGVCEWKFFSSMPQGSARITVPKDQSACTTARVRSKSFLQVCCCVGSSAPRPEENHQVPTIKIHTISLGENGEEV

[4] = target: T4, Alpha-1D adrenergic receptor (Rattus norvegicus) (UniProt P23944); assay: ADRA1D blocking activity assessed by antagonism of (-)-NE induced contractions on isolated rat thoracic aorta; type: functional, tissue-based; summary of the method: as §1
T4 sequence (whole entry): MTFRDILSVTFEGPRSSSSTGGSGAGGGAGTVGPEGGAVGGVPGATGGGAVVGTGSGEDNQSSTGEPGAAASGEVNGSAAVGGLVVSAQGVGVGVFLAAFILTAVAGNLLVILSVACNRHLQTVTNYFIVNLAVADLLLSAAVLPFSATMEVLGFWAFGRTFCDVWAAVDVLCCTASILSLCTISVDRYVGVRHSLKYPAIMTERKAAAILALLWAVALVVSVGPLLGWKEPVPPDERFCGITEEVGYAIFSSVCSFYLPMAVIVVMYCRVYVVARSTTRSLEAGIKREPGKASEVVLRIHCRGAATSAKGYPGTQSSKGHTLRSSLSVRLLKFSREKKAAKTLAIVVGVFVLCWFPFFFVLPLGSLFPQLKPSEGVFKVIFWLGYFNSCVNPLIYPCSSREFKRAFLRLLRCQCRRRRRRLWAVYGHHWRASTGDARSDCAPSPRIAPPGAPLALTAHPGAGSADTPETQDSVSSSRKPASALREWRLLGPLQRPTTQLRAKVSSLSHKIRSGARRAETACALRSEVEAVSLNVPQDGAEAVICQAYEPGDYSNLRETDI

Q: What does the source list for `COc1cccc(OC)c1OCCNCCOc1ccccc1OCc1ccc(C)cc1`?
A: Ki [1]: 0.0631 nM; pKb [2]: 8.43; GI50 (PC-3): 7.8 µM; LC50 (50% lethal concentration) (PC-3): 61.7 µM; TGI (PC-3): 27.5 µM; pKb [3]: 8.23; pKb [4]: 9.12

Q: Which Ki [1] does the source give for `COc1cccc(OC)c1OCCNCCOc1ccccc1OCc1ccccc1[N+](=O)[O-]` here?
A: 0.912 nM

Q: And the pKb [2]?
A: 8.56

Q: And the GI50 (PC-3)?
A: 13.2 µM

Q: And the LC50 (50% lethal concentration) (PC-3)?
A: 95.5 µM

Q: And the TGI (PC-3)?
A: 34.7 µM

Q: And the pKb [3]?
A: 8.2

Q: And the pKb [4]?
A: 8.95

Q: `COc1cccc(OC)c1OCCNCCOc1ccccc1OCc1ccc(Cl)cc1` [CLOPENPHENDIOXAN] was tested. Which Ki [1] did it give?
A: 0.0316 nM

Q: And the pKb [2]?
A: 8.06

Q: And the GI50 (PC-3)?
A: 2.4 µM

Q: And the LC50 (50% lethal concentration) (PC-3)?
A: 52.5 µM

Q: And the TGI (PC-3)?
A: 14.5 µM

Q: What about the pKb [3] of the same compound?
A: 8.17

Q: And the pKb [4]?
A: 9.11

Q: `COc1cccc(OC)c1OCCNCCOc1ccccc1OCc1cccc(C)c1` was tested. Which Ki [1] did it give?
A: 0.2 nM

Q: And the pKb [2]?
A: 8.2

Q: What about the GI50 (PC-3) of the same compound?
A: 12 µM

Q: And the LC50 (50% lethal concentration) (PC-3)?
A: 87.1 µM

Q: And the TGI (PC-3)?
A: 32.3 µM

Q: And the pKb [3]?
A: 8.3

Q: And the pKb [4]?
A: 8.85

Q: How did the Ki [1] turn out when `COc1ccccc1COc1ccccc1OCCNCCOc1c(OC)cccc1OC` was run?
A: 2 nM

Q: And the pKb [2]?
A: 8.13

Q: And the GI50 (PC-3)?
A: 8.9 µM

Q: And the LC50 (50% lethal concentration) (PC-3)?
A: 100 µM

Q: And the TGI (PC-3)?
A: 30.2 µM

Q: What about the pKb [3] of the same compound?
A: 8.53

Q: What about the pKb [4] of the same compound?
A: 8.86

Q: What does the source list for `COc1ccc(COc2ccccc2OCCNCCOc2c(OC)cccc2OC)cc1`?
A: Ki [1]: 0.1 nM; pKb [2]: 9.51; Activity (PC-3): <50%; GI50 (PC-3): 8.5 µM; TGI (PC-3): 34.7 µM; pKb [3]: 8.54; pKb [4]: 9.21

Q: Which results are given for `COc1cccc(OC)c1OCCNCCOc1ccccc1OCc1cccc(Cl)c1`?
A: Ki [1]: 0.0501 nM; pKb [2]: 7.93; GI50 (PC-3): 5.9 µM; LC50 (50% lethal concentration) (PC-3): 58.9 µM; TGI (PC-3): 20.4 µM; pKb [3]: 8.12; pKb [4]: 8.72

Q: For `COc1cccc(OC)c1OCCNCCOc1ccccc1OCc1ccccc1Cl`, which Ki [1] is on record?
A: 0.251 nM

Q: And the pKb [2]?
A: 7.52

Q: And the GI50 (PC-3)?
A: 5.4 µM

Q: What about the LC50 (50% lethal concentration) (PC-3) of the same compound?
A: 58.9 µM

Q: And the TGI (PC-3)?
A: 17.8 µM

Q: What about the pKb [3] of the same compound?
A: 8.56

Q: What about the pKb [4] of the same compound?
A: 8.59

Q: With `COc1cccc(COc2ccccc2OCCNCCOc2c(OC)cccc2OC)c1` as the compound, how does the Ki [1] read?
A: 0.316 nM

Q: And the pKb [2]?
A: 8.31

Q: And the GI50 (PC-3)?
A: 2.5 µM

Q: What about the LC50 (50% lethal concentration) (PC-3) of the same compound?
A: 61.7 µM

Q: And the TGI (PC-3)?
A: 15.1 µM

Q: And the pKb [3]?
A: 8.3

Q: What about the pKb [4] of the same compound?
A: 9.12

Q: `COc1cccc(OC)c1OCCNCCOc1ccccc1OCc1ccccc1` was tested. Which Ki [1] did it give?
A: 0.0676 nM

Q: What about the pKb [2] of the same compound?
A: 8.3

Q: And the GI50 (PC-3)?
A: 26.9 µM

Q: And the LC50 (50% lethal concentration) (PC-3)?
A: 193 µM

Q: And the TGI (PC-3)?
A: 76.9 µM

Q: And the pKb [3]?
A: 8.39

Q: And the pKb [4]?
A: 9.37

Q: With `COc1cccc(OC)c1OCCNCCOc1ccccc1OCc1ccc([N+](=O)[O-])cc1` as the compound, how does the Ki [1] read?
A: 0.0501 nM

Q: What about the pKb [2] of the same compound?
A: 9.02

Q: And the Activity (PC-3)?
A: <50%

Q: What about the GI50 (PC-3) of the same compound?
A: 12 µM

Q: What about the TGI (PC-3) of the same compound?
A: 43.6 µM

Q: What about the pKb [3] of the same compound?
A: 8.58

Q: And the pKb [4]?
A: 9.41

Q: `COc1cccc(OC)c1OCCNCCOc1ccccc1OCc1cccc([N+](=O)[O-])c1` was tested. Which Ki [1] did it give?
A: 0.0631 nM

Q: And the pKb [2]?
A: 8.74

Q: And the Activity (PC-3)?
A: <50%

Q: What about the GI50 (PC-3) of the same compound?
A: 13.2 µM

Q: What about the TGI (PC-3) of the same compound?
A: 38.9 µM

Q: What about the pKb [3] of the same compound?
A: 8.85

Q: What about the pKb [4] of the same compound?
A: 9.28

Q: With `COc1cccc(OC)c1OCCNCCOc1ccccc1OCc1ccccc1C` as the compound, how does the Ki [1] read?
A: 0.126 nM

Q: What about the pKb [2] of the same compound?
A: 7.67

Q: And the Activity (PC-3)?
A: <50%

Q: And the GI50 (PC-3)?
A: 11.5 µM

Q: And the TGI (PC-3)?
A: 33.9 µM

Q: What about the pKb [3] of the same compound?
A: 7.81

Q: And the pKb [4]?
A: 8.64
